Reference: ChEMBL document CHEMBL1152922, “7-O-methylkaempferol and -quercetin glycosides from the whole plant of Nervilia fordii” (J Nat Prod, 2009)
Calls of active or inactive are those of the source. The rule behind the calls is not given here.

How the values were obtained:
[1] = Cytotoxicity against african green monkey Vero cells after 3 days by MTT assay; format: cell-based; details: chlorocebus sabaeus, read-out: MNCC
Human alphaherpesvirus 1 [2] = experiment: Antiviral activity against HSV1 infected in african green monkey Vero cells assessed as total inhibitory concentration after 3 days by plaque reduction assay; format: functional
In short: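 Vero cells seeded in 24-well plates and grown 24 h, then infected with 30 PFU HSV-1 in the presence of a range of sample concentrations. Samples were diluted in DMEM with 2% FBS at pH 7.2, and medium alone served as control. Wells were overlaid with 1% methylcellulose medium and incubated 3 days, then formalin-fixed and crystal violet-stained. Plaques were counted, and the 100%-inhibitory concentration was read from plots.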

Human alphaherpesvirus 1 [3] = experiment: Antiviral activity against HSV1 infected in african green monkey Vero cells assessed as inhibition of virus-induced cytopathic effect after 3 days; details: Human alphaherpesvirus 1, Vero, 72 h

IC50 (Human alphaherpesvirus 1 [3]) [µM]	Compound	MNTC at 72 h [1] [µM]	Activity (Human alphaherpesvirus 1 [2])
	COc1cc(O)c2c(=O)c(O[C@@H]3O[C@H](CO)[C@@H](O)[C@H](O)[C@H]3O)c(-c3ccc(O[C@@H]4O[C@H](CO)[C@@H](O)[C@H](O)[C@H]4O)cc3)oc2c1 [COMPLANATUSIDE]	320	inactive
	COc1cc(O)c2c(=O)c(O[C@@H]3O[C@H](CO)[C@@H](O[C@@H]4OC[C@@H](O)[C@H](O)[C@H]4O)[C@H](O)[C@H]3O)c(-c3ccc(O)cc3)oc2c1 [NERVILIFORDIN A]	170	inactive
	O=c1ccc2cc(O)c(O)cc2o1 [ESCULETIN]	140	0.14 mM
	COc1cc(O)c2c(=O)c(O)c(-c3ccc(O)cc3)oc2c1 [RHAMNOCITRIN]	80	inactive
	COc1cc(O)c2c(=O)c(O)c(-c3ccc(O)c(O)c3)oc2c1 [RHAMNETIN]	80	inactive
	O=c1cc(-c2ccc(O)cc2)oc2c([C@@H]3O[C@H](CO)[C@@H](O)[C@H](O)[C@H]3O)c(O)c([C@@H]3O[C@H](CO)[C@@H](O)[C@H](O)[C@H]3O)c(O)c12	170	inactive
	COc1cc(O)c2c(=O)c(O)c(-c3ccc(O)c(OC)c3)oc2c1 [RHAMNAZIN]	40	inactive
	COc1cc(O)c2c(=O)c(O[C@@H]3O[C@H](CO)[C@@H](O[C@@H]4O[C@H](CO)[C@@H](O)[C@H](O)[C@H]4O)[C@H](O)[C@H]3O)c(-c3ccc(O)cc3)oc2c1 [NERVILIFORDIN B]	160	inactive
	COc1cc(O)c2c(=O)c(O[C@@H]3O[C@H](CO)[C@@H](O)[C@H](O)[C@H]3O)c(-c3ccc(O)c(OC)c3)oc2c1	200	inactive
	COc1cc(O)c2c(=O)c(O[C@@H]3O[C@H](CO)[C@@H](O[C@@H]4O[C@H](CO)[C@@H](O)[C@H](O)[C@H]4O)[C@H](O)[C@H]3O)c(-c3ccc(O)c(O)c3)oc2c1 [NERVILIFORDIN C]	160	inactive
4.3	Nc1nc2c(ncn2COCCO)c(=O)[nH]1 [ACYCLOVIR]	1110	
